# ChEMBL document CHEMBL4229344 (Eur J Med Chem, 2018)
# How the values were obtained:
# [1] = biological target: BDNF/NT-3 growth factors receptor (Homo sapiens) (UniProt Q16620); assay: Binding affinity to wild-type human partial length TRKB (Q547 to G838 residues) expressed in mammalian expression system assessed as residual binding level at 1 uM by Kinomescan method relative to control
# [2] = biological target: Serine/threonine-protein kinase SIK2 (Homo sapiens) (UniProt Q9H0K1); assay: Binding affinity to wild-type human full length SIK2 (M1 to N926 residues) expressed in bacterial expression system assessed as residual binding level at 1 uM by Kinomescan method relative to control
# In short: (§1)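 KINOMEscan competition binding against 468 purified kinases/mutants, test compound at 1 µM; residual binding relative to control.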
# [3] = biological target: Vascular endothelial growth factor receptor 1 (Homo sapiens) (UniProt P17948); assay: Binding affinity to wild-type human partial length FLT1 (R781 to F1239 residues) expressed in bacterial expression system assessed as residual binding level at 1 uM by Kinomescan method relative to control
# In short: (§2)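 Kinome-wide competition binding screen against a panel of 468 purified kinases/mutants, with the test compound at a single concentration of 1 μM. Read-out is the relative binding activity of each kinase in the presence of compound.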
# [4] = test system: Tyrosine-protein kinase ABL1 (Homo sapiens), P00519 [H396P]; assay: Binding affinity to human phosphorylated ABL1 H396P mutant (S229 to K512 residues) expressed in mammalian expression system assessed as residual binding level at 1 uM by Kinomescan method relative to control
# In short: (§3)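 Single-concentration (1 μM) competition-binding screen run by KINOMEscan against a panel of 468 purified kinases and mutants. The read-out is the relative binding activity of the test compound to each kinase.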
# [5] = biological target: Mitogen-activated protein kinase 10 (Homo sapiens) (UniProt P53779); assay: Binding affinity to wild-type human partial length JNK3 (V28 to Q422 residues) expressed in mammalian expression system assessed as residual binding level at 1 uM by Kinomescan method relative to control; in short: as §2
# [6] = biological target: Platelet-derived growth factor receptor alpha (Homo sapiens, UniProt P16234); assay: Inhibition of PDGFRalpha in human EOL-1 cells assessed as decrease in STAT5 phosphorylation at Y694 residue after 2 hrs in presence of PDGF-AA by Western blot analysis; format: cell-based
# [7] = biological target: Cyclin-dependent kinase 2 (Homo sapiens) (UniProt P24941); assay: Binding affinity to wild-type human full length CDK2 (M1 to L298 residues) expressed in bacterial expression system assessed as residual binding level at 1 uM by Kinomescan method relative to control; in short: as §3
# [8] = test system: Proto-oncogene tyrosine-protein kinase receptor Ret (Homo sapiens), P07949 [M918T]; assay: Binding affinity to human partial length RET M918T mutant (E713 to D1014 residues) expressed in bacterial expression system assessed as residual binding level at 1 uM by Kinomescan method relative to control
# In short: (§4)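 Kinome-wide single-concentration binding screen (KINOMEscan) at 1 μM against a panel of 468 purified kinases and mutants. Read-out is relative binding of each kinase compared with control. Selectivity across the panel was summarised as an S(10) score.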
# [9] = biological target: Mitogen-activated protein kinase kinase kinase 4 (Homo sapiens) (UniProt Q9Y6R4); assay: Binding affinity to wild-type human partial length MAP3K4 (G1319 to E1608 residues) expressed in bacterial expression system assessed as residual binding level at 1 uM by Kinomescan method relative to control
# [10] = biological target: Dual specificity mitogen-activated protein kinase kinase 6 (Homo sapiens) (UniProt P52564); assay: Binding affinity to wild-type human partial length MEK6 (K36 to D334 residues) expressed in bacterial expression system assessed as residual binding level at 1 uM by Kinomescan method relative to control
# [11] = biological target: Ephrin type-B receptor 3 (Homo sapiens) (UniProt P54753); assay: Binding affinity to wild-type human partial length EPHB3 (Q599 to T928 residues) expressed in bacterial expression system assessed as residual binding level at 1 uM by Kinomescan method relative to control; in short: as §2
# [12] = biological target: TGF-beta receptor type-1 (Homo sapiens) (UniProt P36897); assay: Binding affinity to wild-type human partial length TGFBR1 (D179 to M503 residues) expressed in bacterial expression system assessed as residual binding level at 1 uM by Kinomescan method relative to control
# [13] = test system: Mast/stem cell growth factor receptor Kit (Homo sapiens), P10721 [L576P]; assay: Binding affinity to human partial length KIT L576P mutant (Y545 to D952 residues) expressed in bacterial expression system assessed as residual binding level at 1 uM by Kinomescan method relative to control; in short: as §4
# [14] = biological target: Serine/threonine-protein kinase 4 (Homo sapiens) (UniProt Q13043); assay: Binding affinity to wild-type human full length MST1 (M1 to F487 residues) expressed in bacterial expression system assessed as residual binding level at 1 uM by Kinomescan method relative to control; in short: as §1
# [15] = biological target: Dual specificity protein kinase CLK4 (Homo sapiens) (UniProt Q9HAZ1); assay: Binding affinity to wild-type human partial length CLK4 (R135 to K481 residues) expressed in bacterial expression system assessed as residual binding level at 1 uM by Kinomescan method relative to control; in short: as §2
# [16] = biological target: Tyrosine-protein kinase Tec (Homo sapiens) (UniProt P42680); assay: Binding affinity to wild-type human partial length TEC (L341 to D620 residues) expressed in bacterial expression system assessed as residual binding level at 1 uM by Kinomescan method relative to control
# [17] = biological target: Serine/threonine-protein kinase Nek10 (Homo sapiens) (UniProt Q6ZWH5); assay: Binding affinity to wild-type human partial length NEK10 (L488 to R809 residues) expressed in mammalian expression system assessed as residual binding level at 1 uM by Kinomescan method relative to control
# [18] = biological target: Calcium/calmodulin-dependent protein kinase type II subunit alpha (Homo sapiens) (UniProt Q9UQM7); assay: Binding affinity to wild-type human partial length CAMK2A (M1 to K328 residues) expressed in bacterial expression system assessed as residual binding level at 1 uM by Kinomescan method relative to control; in short: as §2
# [19] = biological target: Serine/threonine-protein kinase NIM1 (Homo sapiens) (UniProt Q8IY84); assay: Binding affinity to wild-type human partial length NIM1 (Q44 to N355 residues) expressed in mammalian expression system assessed as residual binding level at 1 uM by Kinomescan method relative to control
# [20] = biological target: Ribosomal protein S6 kinase alpha-6 (Homo sapiens) (UniProt Q9UK32); assay: Binding affinity to wild-type human partial length N-terminal RSK4 kinase domain 1 (M1 to E397 residues) expressed in mammalian expression system assessed as residual binding level at 1 uM by Kinomescan method relative to control
# [21] = biological target: Tyrosine-protein kinase SYK (Homo sapiens) (UniProt P43405); assay: Binding affinity to wild-type human partial length SYK (D354 to N635 residues) expressed in bacterial expression system assessed as residual binding level at 1 uM by Kinomescan method relative to control
# [22] = biological target: Cyclin-dependent kinase 2 homolog (Plasmodium falciparum (isolate 3D7)) (UniProt P61075); assay: Binding affinity to wild-type Plasmodium falciparum 3D7 full length PK5 (M1 to N288 residues) expressed in mammalian expression system assessed as residual binding level at 1 uM by Kinomescan method relative to control; in short: as §3
# Sequence of Cyclin-dependent kinase 2 homolog (Plasmodium falciparum (isolate 3D7)) (P61075 whole entry, the tested form may be a part): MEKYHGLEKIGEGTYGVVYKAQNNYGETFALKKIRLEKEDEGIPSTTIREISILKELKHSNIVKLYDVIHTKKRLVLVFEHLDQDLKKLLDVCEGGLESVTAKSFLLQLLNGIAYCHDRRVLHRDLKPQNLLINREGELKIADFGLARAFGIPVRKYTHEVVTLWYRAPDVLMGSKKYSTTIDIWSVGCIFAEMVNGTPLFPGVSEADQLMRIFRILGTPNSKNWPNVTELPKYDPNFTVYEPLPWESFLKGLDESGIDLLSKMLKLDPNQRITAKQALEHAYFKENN
# Sequence of Serine/threonine-protein kinase 4 (Homo sapiens) (Q13043 whole entry, the tested form may be a part): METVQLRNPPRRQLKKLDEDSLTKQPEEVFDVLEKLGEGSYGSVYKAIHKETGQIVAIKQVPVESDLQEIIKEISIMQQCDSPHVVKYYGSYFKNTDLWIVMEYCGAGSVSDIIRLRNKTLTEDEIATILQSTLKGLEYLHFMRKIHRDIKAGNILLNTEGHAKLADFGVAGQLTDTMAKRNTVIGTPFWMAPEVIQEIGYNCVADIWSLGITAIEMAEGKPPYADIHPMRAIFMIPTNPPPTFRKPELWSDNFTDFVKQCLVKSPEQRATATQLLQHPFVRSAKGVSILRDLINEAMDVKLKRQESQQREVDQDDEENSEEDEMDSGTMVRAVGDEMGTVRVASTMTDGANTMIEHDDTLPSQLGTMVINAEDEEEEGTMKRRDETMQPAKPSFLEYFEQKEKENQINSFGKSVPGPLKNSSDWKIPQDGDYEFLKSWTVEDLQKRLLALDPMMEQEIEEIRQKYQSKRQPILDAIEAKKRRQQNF
# Sequence of Mitogen-activated protein kinase kinase kinase 4 (Homo sapiens) (Q9Y6R4 whole entry, the tested form may be a part): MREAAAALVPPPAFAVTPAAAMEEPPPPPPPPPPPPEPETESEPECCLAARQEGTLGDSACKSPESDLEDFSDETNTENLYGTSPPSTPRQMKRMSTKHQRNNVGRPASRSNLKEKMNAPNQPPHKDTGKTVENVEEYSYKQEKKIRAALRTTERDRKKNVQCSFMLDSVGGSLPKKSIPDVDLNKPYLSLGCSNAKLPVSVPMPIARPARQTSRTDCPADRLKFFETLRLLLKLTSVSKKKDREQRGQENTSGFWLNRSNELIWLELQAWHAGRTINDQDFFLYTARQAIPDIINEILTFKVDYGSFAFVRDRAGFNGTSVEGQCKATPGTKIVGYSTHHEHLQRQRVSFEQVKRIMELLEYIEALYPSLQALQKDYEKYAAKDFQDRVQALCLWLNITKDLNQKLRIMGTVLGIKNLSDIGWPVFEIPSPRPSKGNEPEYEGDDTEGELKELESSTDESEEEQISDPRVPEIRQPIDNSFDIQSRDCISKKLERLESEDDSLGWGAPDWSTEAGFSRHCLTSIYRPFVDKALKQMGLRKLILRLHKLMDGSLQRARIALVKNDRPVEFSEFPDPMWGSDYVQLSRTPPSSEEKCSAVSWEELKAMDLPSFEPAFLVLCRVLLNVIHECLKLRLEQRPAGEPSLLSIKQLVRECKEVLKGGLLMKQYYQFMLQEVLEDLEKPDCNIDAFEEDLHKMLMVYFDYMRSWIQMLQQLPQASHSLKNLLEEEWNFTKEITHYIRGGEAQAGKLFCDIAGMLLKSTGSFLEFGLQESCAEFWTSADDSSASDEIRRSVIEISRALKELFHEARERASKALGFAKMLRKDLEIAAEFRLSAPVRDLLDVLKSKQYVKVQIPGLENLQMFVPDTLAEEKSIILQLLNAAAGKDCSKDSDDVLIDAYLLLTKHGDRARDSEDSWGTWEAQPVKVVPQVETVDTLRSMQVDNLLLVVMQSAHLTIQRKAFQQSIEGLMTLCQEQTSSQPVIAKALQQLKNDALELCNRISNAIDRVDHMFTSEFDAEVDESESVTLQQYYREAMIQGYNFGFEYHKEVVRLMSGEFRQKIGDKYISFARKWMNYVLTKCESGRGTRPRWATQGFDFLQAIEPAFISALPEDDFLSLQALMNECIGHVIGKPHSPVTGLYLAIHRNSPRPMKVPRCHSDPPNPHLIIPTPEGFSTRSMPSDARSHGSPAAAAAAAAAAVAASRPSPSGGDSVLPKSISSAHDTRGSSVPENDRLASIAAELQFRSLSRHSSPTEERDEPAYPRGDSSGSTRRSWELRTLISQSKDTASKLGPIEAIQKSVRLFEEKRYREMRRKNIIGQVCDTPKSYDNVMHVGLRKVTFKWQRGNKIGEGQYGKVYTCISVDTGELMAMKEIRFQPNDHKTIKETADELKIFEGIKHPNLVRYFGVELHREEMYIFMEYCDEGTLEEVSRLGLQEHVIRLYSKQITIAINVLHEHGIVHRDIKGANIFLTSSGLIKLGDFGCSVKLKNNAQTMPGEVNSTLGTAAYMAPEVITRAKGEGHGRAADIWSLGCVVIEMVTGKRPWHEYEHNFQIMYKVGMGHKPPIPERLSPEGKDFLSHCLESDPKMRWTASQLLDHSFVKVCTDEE
# Sequence of Vascular endothelial growth factor receptor 1 (Homo sapiens) (P17948 whole entry, the tested form may be a part): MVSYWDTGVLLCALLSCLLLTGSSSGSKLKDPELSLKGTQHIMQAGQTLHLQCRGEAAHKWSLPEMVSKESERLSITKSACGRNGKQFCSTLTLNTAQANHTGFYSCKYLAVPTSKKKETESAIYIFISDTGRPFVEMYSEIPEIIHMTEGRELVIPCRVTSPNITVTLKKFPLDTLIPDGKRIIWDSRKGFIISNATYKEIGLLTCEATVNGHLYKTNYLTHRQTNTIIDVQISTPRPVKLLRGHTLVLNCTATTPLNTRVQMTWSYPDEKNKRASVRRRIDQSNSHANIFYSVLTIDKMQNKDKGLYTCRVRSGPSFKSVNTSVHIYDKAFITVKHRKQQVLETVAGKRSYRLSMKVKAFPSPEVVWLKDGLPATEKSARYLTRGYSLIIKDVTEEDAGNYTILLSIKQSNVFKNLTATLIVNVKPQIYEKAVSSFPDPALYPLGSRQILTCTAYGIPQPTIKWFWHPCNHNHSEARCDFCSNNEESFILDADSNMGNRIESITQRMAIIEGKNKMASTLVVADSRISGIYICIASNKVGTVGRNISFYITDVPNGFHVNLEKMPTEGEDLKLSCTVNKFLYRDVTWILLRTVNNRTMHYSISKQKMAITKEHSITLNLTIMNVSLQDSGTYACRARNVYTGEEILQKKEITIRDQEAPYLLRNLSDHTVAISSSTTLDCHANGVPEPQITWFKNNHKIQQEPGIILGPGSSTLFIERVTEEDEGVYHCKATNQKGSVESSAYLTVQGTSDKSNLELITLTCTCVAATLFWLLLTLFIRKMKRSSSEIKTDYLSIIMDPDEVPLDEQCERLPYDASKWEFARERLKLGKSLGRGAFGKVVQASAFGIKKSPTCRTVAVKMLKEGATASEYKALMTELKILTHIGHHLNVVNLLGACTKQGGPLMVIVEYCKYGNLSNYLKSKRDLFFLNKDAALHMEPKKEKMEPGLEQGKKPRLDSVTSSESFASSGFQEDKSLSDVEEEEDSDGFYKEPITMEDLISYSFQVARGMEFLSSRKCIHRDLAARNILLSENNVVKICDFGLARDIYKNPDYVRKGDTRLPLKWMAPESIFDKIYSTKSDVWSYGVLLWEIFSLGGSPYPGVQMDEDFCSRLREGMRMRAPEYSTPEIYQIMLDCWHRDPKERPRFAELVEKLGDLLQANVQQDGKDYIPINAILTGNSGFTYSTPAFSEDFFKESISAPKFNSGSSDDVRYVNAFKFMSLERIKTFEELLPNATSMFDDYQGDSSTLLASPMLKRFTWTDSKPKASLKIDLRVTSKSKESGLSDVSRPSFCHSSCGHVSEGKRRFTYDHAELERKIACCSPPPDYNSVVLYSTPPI
# Sequence of Serine/threonine-protein kinase NIM1 (Homo sapiens) (Q8IY84 whole entry, the tested form may be a part): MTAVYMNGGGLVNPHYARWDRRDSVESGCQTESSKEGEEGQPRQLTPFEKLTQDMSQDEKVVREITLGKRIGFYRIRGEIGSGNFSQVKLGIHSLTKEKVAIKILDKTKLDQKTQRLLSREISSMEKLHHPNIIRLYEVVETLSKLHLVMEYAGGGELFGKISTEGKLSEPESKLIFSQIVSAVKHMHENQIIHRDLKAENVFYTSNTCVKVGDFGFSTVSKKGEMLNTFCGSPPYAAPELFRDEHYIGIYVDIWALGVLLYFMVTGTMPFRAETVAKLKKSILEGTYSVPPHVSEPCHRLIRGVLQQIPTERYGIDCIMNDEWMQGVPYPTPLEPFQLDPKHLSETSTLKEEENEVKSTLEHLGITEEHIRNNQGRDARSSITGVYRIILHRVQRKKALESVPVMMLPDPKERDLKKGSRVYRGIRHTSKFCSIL
# Sequence of BDNF/NT-3 growth factors receptor (Homo sapiens) (Q16620 32-822 limits assumed): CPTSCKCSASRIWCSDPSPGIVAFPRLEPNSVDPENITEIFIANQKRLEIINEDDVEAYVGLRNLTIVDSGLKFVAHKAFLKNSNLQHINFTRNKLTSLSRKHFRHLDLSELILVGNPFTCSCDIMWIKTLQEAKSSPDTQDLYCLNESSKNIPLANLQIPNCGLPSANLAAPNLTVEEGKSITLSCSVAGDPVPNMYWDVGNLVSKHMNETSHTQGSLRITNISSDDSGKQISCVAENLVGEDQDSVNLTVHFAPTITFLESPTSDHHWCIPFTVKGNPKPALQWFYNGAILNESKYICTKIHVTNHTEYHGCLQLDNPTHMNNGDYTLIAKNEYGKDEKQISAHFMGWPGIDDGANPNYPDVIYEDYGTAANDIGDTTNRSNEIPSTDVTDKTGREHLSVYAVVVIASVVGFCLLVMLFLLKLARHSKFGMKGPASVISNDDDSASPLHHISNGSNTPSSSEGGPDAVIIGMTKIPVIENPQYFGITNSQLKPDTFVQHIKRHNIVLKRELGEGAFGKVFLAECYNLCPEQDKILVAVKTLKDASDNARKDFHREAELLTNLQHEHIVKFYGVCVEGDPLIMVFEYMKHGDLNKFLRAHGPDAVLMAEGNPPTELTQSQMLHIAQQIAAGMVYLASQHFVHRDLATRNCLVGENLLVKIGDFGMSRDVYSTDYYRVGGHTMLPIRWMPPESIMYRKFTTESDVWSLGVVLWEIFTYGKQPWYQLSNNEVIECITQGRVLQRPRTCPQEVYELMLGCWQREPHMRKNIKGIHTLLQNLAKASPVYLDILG
smiles,measurement,setting,value
Cc1ccc(NC(=O)c2ccc(CN(CCN(C)C)C(=O)c3cccnc3)cc2)cc1Nc1nccc(-c2cccnc2)n1,Activity,[1],100%
same,Activity,[2],87%
same,Activity,[3],75%
same,Activity,[4],97%
same,Activity,[5],48%
same,inhibition,[6],Dose-dependent effect
same,Activity,[7],95%
same,Activity,[8],85%
same,Activity,[9],90%
same,Activity,[10],100%
same,Activity,[11],94%
same,Activity,[12],100%
same,Activity,[13],0.6%
same,Activity,[14],79%
same,Activity,[15],66%
same,Activity,[16],100%
same,Activity,[17],100%
same,Activity,[18],89%
same,Activity,[19],100%
same,Activity,[20],100%
same,Activity,[21],96%
same,Activity,[22],100%
